Experiments:
[1] = tested on: Hepatitis C virus; test: Inhibition of HCV 1b BK NS5B570 RNA polymerase; design: species or system Hepatitis C virus subtype 1b
Method in brief: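 NS5B570-BK polymerase activity was read as incorporation of radiolabeled nucleoside monophosphate into acid-insoluble RNA products, with HCV cIRES RNA as template.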

[2] = Cytotoxicity against human 2209-23 cells at 20 uM; assay type: cell-based; details: 2209-23, 20 µM
[3] = tested on: Hepatitis C virus; test: Antiviral activity against HCV 1b replicon in human 2209-23 cells assessed as inhibition of viral replication at 20 uM; assay type: functional, Hepacivirus hominis; details: genotype 1b
Method in brief: (§1)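 Huh-7 replicon cell line 2209-23. Compounds were tested at a single fixed concentration and scored as percent inhibition of replicon replication, or titrated to give the IC50, the concentration producing a 50% reduction in replicon replication.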

[4] = Cytotoxicity against human 2209-23 cells at 100 uM; assay type: cell-based; details: 2209-23, 100 µM
[5] = tested on: Hepatitis C virus; test: Antiviral activity against HCV 1b replicon in human 2209-23 cells assessed as inhibition of viral replication at 100 uM; assay type: functional, Hepacivirus hominis; details: genotype 1b
[6] = tested on: Hepatitis C virus; test: Antiviral activity against HCV 1b replicon in human 2209-23 cells; assay type: functional, organism-based, Hepacivirus hominis; details: genotype 1b; method in brief: as §1
[7] = Cytotoxicity against human 2209-23 cells; assay type: cell-based
[8] = Cytostatic activity against human 2209-23 cells; assay type: ADME, cell-based; details: read-out: CT50 (the source's name)
Method in brief: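 Replicon cells were tested for proliferation by measuring incorporation of tritiated thymidine into cellular DNA with a scintillation proximity assay (SPA). CT50 was taken as the cytostatic concentration.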

SMILES	Activity [2] [%]	inhibition at 20 µM [3] [%]	also measured
[N-]=[N+]=N[C@]1(CO)O[C@@H](n2ccc(=O)[nH]c2=O)[C@H](O)[C@@H]1O	17	13	IC50 [1]: 0.3 µM
CC[C@]1(CO)O[C@@H](n2ccc(N)nc2=O)[C@H](O)[C@@H]1O	–	–	Activity [4]: 20%; inhibition at 100 µM [5]: 20%
O=c1ccn([C@@H]2OC(CO)(CO)[C@@H](O)[C@H]2O)c(=O)[nH]1	0	1	–
CC#C[C@]1(CO)O[C@@H](n2ccc(=O)[nH]c2=O)[C@H](O)[C@@H]1O	–	–	Activity [4]: 19%; inhibition at 100 µM [5]: 76%
CC#C[C@]1(CO)O[C@@H](n2ccc(N)nc2=O)[C@H](O)[C@@H]1O	0	11	–
C=C[C@]1(CO)O[C@@H](n2ccc(=O)[nH]c2=O)[C@H](O)[C@@H]1O	0	–	inhibition at 100 µM [5]: 50%
C=C[C@]1(CO)O[C@@H](n2ccc(N)nc2=O)[C@H](O)[C@@H]1O	0	–	inhibition at 100 µM [5]: 53%
N#C[C@]1(CO)O[C@@H](n2ccc(=O)[nH]c2=O)[C@H](O)[C@@H]1O	0	0	–
N#C[C@]1(CO)O[C@@H](n2ccc(N)nc2=O)[C@H](O)[C@@H]1O	100	99	–
C#C[C@]1(CO)O[C@@H](n2ccc(=O)[nH]c2=O)[C@H](O)[C@@H]1O	0	0	–
Nc1ccn([C@@H]2O[C@H](CO)[C@@H](O)[C@H]2F)c(=O)n1	–	–	IC50 [6]: 0.58 µM; CC50 [7]: > 100 µM; GI50 [8]: 0.8 µM
CCO[C@]1(CO)O[C@@H](n2ccc(N)nc2=O)[C@H](O)[C@@H]1O	0	11	–
Nc1ccn([C@@H]2OC(CO)(CO)[C@@H](O)[C@H]2O)c(=O)n1	2	13	–
C=CC[C@]1(CO)O[C@@H](n2ccc(=O)[nH]c2=O)[C@H](O)[C@@H]1O	–	–	IC50 [6]: 22 µM; CC50 [7]: 39 µM
C=CC[C@]1(CO)O[C@@H](n2ccc(N)nc2=O)[C@H](O)[C@@H]1O	0	0	–
C[C@@]1(O)[C@H](O)[C@@H](CO)O[C@H]1n1ccc(N)nc1=O	–	–	IC50 [6]: 1.23 µM; CC50 [7]: > 33 µM; GI50 [8]: > 100 µM
C#C[C@]1(CO)O[C@@H](n2ccc(N)nc2=O)[C@H](O)[C@@H]1O	0	3	IC50 [1]: 2.7 µM
[N-]=[N+]=N[C@]1(CO)O[C@@H](n2ccc(N)nc2=O)[C@H](O)[C@@H]1O [4'-AZIDOCYTIDINE]	13	97	IC50 [6]: 1.28 µM; CC50 [7]: > 2000 µM; IC50 [1]: 0.29 µM; GI50 [8]: > 100 µM

Source: ChEMBL document CHEMBL1139169, “Design, synthesis, and antiviral properties of 4'-substituted ribonucleosides as inhibitors of hepatitis C virus replication: the discovery of R1479” (Bioorg Med Chem Lett, 2007)
